# Sampled rows, rich in hits. Any-hit rate of the full collection: about 0.98%.
# Rtt109 HAT inh = C. albicans Rtt109 histone acetyltransferase inhibition | purified Rtt109/Vps75, ThioGlo CoA-SH fluorescence, 4 h | inhibition, % at 34.9 µM | actives 0.16% (n = 330,000);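 active = inhibition of at least 50% in every replicate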
# Target sequence (Q5AAJ8 whole entry, looked up): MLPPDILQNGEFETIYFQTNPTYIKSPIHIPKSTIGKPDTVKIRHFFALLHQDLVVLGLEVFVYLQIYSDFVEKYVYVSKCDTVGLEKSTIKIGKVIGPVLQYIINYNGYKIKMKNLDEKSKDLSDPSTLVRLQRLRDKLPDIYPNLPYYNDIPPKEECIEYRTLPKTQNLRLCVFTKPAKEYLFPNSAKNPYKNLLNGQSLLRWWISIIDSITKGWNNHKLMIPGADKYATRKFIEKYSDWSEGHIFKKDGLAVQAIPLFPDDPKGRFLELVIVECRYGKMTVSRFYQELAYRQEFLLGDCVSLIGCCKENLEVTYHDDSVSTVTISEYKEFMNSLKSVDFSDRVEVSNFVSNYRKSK
# S100A4 MyoIIA = inhibitors of human S100A4 binding to myosin IIA peptide; P26447; S100A4/TAMRA-MyoIIA peptide fluorescence polarization; inhibition, % at 10.7 µM; actives 0.14% (n = 360,000); AID 652163;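 active = mean inhibition of at least 70% across replicates, with every replicate also reaching that level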
# Target sequence (P26447 whole entry, looked up): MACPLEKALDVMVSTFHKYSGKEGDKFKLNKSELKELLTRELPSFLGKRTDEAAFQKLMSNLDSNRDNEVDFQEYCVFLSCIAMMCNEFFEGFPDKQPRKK
#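 Material: S100A4 monomer (human). Medium: Calcium-containing HEPES buffer, pH 7.2. Probe or stimulus: labelled myosin peptide probe, 5 nM. Compound dosing: one concentration per compound. Timing: polarization read 5 min after assay mix addition, stable 5–60 min. Benchmarks: DMSO as neutral control, TFP as positive control.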
# Statin myotox sup = suppressors of simvastatin-induced myotoxicity in C2C12 myotubes. actives 0.78% (n = 330,000). ATP luminescence, 48 h; scaled: DMSO 0, geranylgeraniol control 100. AID 602340. rescue of ATP level, % at 7.49 µM;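 active = mean ATP rescue above about 67%, or every replicate alone reaching that limit, limit read from the data, passing the limit was not always enough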;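 also: myotubes were challenged with 10 µM simvastatin during compound exposure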
# PGC1a acetyl inh = PGC1a acetylation modulation, inhibitor mode; U2OS PGC1a acetylation, AlphaScreen anti-acetyl-lysine; with virally co-expressed GCN5 acetyltransferase; inhibition, % at 15.6 µM; AID 651687; actives 0.17% (n = 350,000);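 active = every replicate shows inhibition of at least 40%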;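 also: 0% = neutral control wells and 100% = positive control wells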
# ERAP1 HTS inh = ERAP1 (human) enzyme inhibition. recombinant ERAP1, Leu-AMC fluorescence, 60 min. Q9NZ08. AID 652197. actives 0.15% (n = 340,000). inhibition, % at 10.7 µM;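 active = mean replicate inhibition of at least 30%, or all replicates individually reaching that 30% level; inactive = mean below 30% and not every replicate reaching it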;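 also: 0% = neutral control wells and 100% = L-leucinethiol positive control wells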
# * hit, by the source's call; ? = inconclusive; . = not tested or not shown; ! = not active in a repeat.
SMILES,Rtt109 HAT inh,S100A4 MyoIIA,Statin myotox sup,PGC1a acetyl inh,ERAP1 HTS inh
Cc1cc(C(=O)OCC(=O)Nc2cc(C(F)(F)F)ccc2N2CCOCC2)c(C)o1,-4,.,94*,-9,.
Cc1cccc(Cc2c(C)nc3c(C(=O)NCc4ccco4)cnn3c2C)c1,5,.,107*,8,.
Nc1ccc2c(c1)C(=O)C(=O)c1ccccc1-2,-9,.,.,107*,.
C[C@H](NC(=O)C[C@H]1CC[C@H]2[C@@H](COC[C@@H](O)CN2C(=O)Nc2ccccc2)O1)c1ccccc1,.,4,-7,-3,-2
O=C(NCc1cccnc1)C1CC(=O)N(CCc2ccccc2)C1 (stereo not drawn),11,-1,133*,2,1
CN1C[C@@H]2[C@H](c3ccccc31)[C@H](CO)N2C(=O)C1CCCCC1,.,-30,-6,6,-1
CC1(C)CNC(=O)c2sc(NC(=O)CN3CCOCC3)nc2C1,5,.,108*,-3,.
O=C(NCC(=O)N(c1ccc2c(c1)OCO2)C(C(=O)NC1CCCC1)c1ccncc1)c1ccco1 (stereo not drawn),-4,.,66*,45,.
Cc1ccc(S(=O)(=O)N2CCN(C(=O)c3ccccc3)CC2)cc1,.,.,-1,.,.
C[C@H](CO)N1C[C@H](C)[C@H](CN(C)CC2CC2)Oc2cc(-c3ccccc3F)ccc2S1(=O)=O,.,1,-14,-12,0
CC(C)c1cn([C@H]2C[C@@H]3O[C@@H](CO)CC[C@@H]3O[C@@H]2CCc2ccc(C#CC3(O)CCCC3)cc2)nn1,.,-36,.,11,-3
CC(/C=C\c1cccnc1)=C/C(=O)O,0,.,116*!,-6,.
C[C@@H]1CCCCO[C@H](CN(C)C(=O)Nc2cccc3ccccc23)[C@H](C)CN([C@@H](C)CO)C(=O)c2cc(N(C)C)ccc2O1,.,-4,71*,-2,-1
CC(C)CS(=O)(=O)C1=NN2C(=N)/C(=C\c3ccc(OC(=O)c4ccco4)cc3)C(=O)N=C2S1,-1,-9,15,-5,-1
COc1ccc(S(=O)(=O)Nc2ccc3c(c2)C(=O)N([C@H](C)CO)C[C@H](C)[C@H](CN(C)C(=O)Nc2ccccc2)OCCCC[C@H](C)O3)cc1,.,108*,11,-18,4
O=C(C1=C(O)C(=O)N(CCCN2CCOCC2)C1c1ccccn1)c1cc2ccccc2o1 (stereo not drawn),.,.,73*,-13,.
O=C(CN1C(=O)C2CC=CCC2C1=O)Nc1nccs1 (stereo not drawn),-21,.,.,50*,.
CO[C@H]1CN(C)C(=O)c2cc(NS(=O)(=O)c3ccc(C)cc3)ccc2OC[C@@H](C)N(C(=O)NC(C)C)C[C@@H]1C,.,9,6,-6,1
Cc1ccc(NC(=O)CSCC(=O)Nc2ccc(N3CCOCC3)cc2N2CCOCC2)cc1,-14,-2,-4,.,2
O=C(O)CCC(=O)Nc1ccc(SSc2ccc(NC(=O)CCC(=O)O)cc2)cc1,-5,-3,6,6,38*
CC(C)C#Cc1cnc2c(c1)C(=O)N([C@H](C)CO)C[C@@H](C)[C@@H](CN(C)C(=O)Cc1ccncc1)O2,.,3,-38,-4,0
CC(C)(C)[C@@H]1C=C(C(=O)Nc2ccccc2)O[C@H](OCc2ccc(CO)cc2)C1,9,98*,15,9,-3
O=C(CN1CCOCC1)N1c2ccccc2Sc2ccc(Cl)cc21,.,2,4,.,5
O=C(c1ccc(F)cc1)N1CC(=O)N2[C@H](CO)[C@H](c3ccc(-c4ccccc4)cc3)[C@H]2C1,.,6,.,-4,-1
CC(=O)Nc1ccc(C(=O)CCl)cc1,-6,94*,0,1,2
SMILES,Rtt109 HAT inh,S100A4 MyoIIA,Statin myotox sup,PGC1a acetyl inh,ERAP1 HTS inh
CN(C)CC#Cc1ccc([C@H]2[C@@H](CO)N3C(=O)CN(C(=O)c4cccnc4)C[C@@H]23)cc1,.,-14,.,7,-2
COC(=O)c1cc(=O)n(Cc2ccco2)c(=Nc2ccc(F)c(Cl)c2)s1,-6,3,6,.,1
COc1ccc(-c2cc(C(F)(F)F)nc(SCCC(=O)Nc3cc(C)on3)n2)cc1,0,.,.,-5,.
COc1ccc(CN(C)C[C@H]2OCCCC[C@H](C)Oc3ccc(N(C)C)cc3C(=O)N([C@H](C)CO)C[C@@H]2C)cc1,.,6,2,-13,1
O=C(N[C@@H]1C=C[C@H](CC(=O)N2CCN(c3ccccc3)CC2)O[C@H]1CO)c1ccncc1,.,-5,-15,-11,0
CCCNC(=O)[C@@H]1[C@@H](CO)[C@@H]2Cn3c(cccc3=O)[C@H]1N2CCC(F)(F)F,.,123*,-13,.,3
Cc1ccc(-c2ccc(S(=O)(=O)NCC3CCCO3)cc2)cc1 (stereo not drawn),9,0,.,8,6
Cc1ccc(Cl)cc1N1CCN(C(=O)c2ccc(CN3CCOCC3)cc2)CC1,.,3,0,-6,-1
O=C(/C(=C\c1ccccc1)c1nc2ccccc2[nH]1)c1ccc(Cl)cc1,-6,.,.,.,.
C[C@H](CO)N1C[C@H](C)[C@@H](CN(C)S(=O)(=O)c2cccs2)Oc2ccc(NS(=O)(=O)c3ccc(F)cc3)cc2CC1=O,.,0,43,0,-1
C[C@@H]1CN([C@H](C)CO)C(=O)Cc2cc(NS(=O)(=O)c3ccc(F)cc3)ccc2O[C@@H]1CN(C)Cc1ccc(Cl)c(Cl)c1,.,.,?,3,.
CCCC#Cc1cnc2c(c1)C(=O)N([C@@H](C)CO)C[C@H](C)[C@@H](CN(C)C(=O)c1ccc(F)cc1)O2,.,-8,-3,7,1
O=c1ccnc(NCCc2ccccc2)[nH]1,8,.,99*,3,.
COc1ccc(-c2cc(C3CC3)nc3sc(C#N)c(N)c23)cc1,-25,.,77*,-7,.
COCc1cn(CC[C@H]2CC[C@@H](NC(=O)Nc3ccc(Cl)cc3)[C@@H](CO)O2)nn1,.,-14,-4,9,0
C[C@@H]1CN([C@H](C)CO)C(=O)Cc2cc(NS(=O)(=O)c3ccc(Cl)cc3)ccc2O[C@H]1CN(C)CC1CCCCC1,.,1,124*,10,-4
COc1cccc(C(CC(=O)NCc2ccco2)NS(=O)(=O)c2ccc(C)cc2)c1OC (stereo not drawn),-7,.,100*,7,.
C[C@@H]1CN([C@@H](C)CO)C(=O)c2cccc(NS(C)(=O)=O)c2O[C@H]1CN(C)Cc1ccncc1,.,4,4,9,1
CNC(=O)C[C@@H]1CC[C@H]2[C@H](COc3ccc(NS(=O)(=O)c4ccccc4C)cc3C(=O)N2C)O1,.,7,-7,2,-1
CCn1c(SCC(=O)c2ccc(Br)cc2)nnc1C(C)NC(=O)Cc1ccc(OC)cc1 (stereo not drawn),-6,.,3,-10,.
Cc1cnc(-c2nnc(N(C)C(=O)c3cccnc3)s2)cn1,-8,.,108*,-4,.
O=C(O)C1CCC(=O)N(C2CC2)C1c1ccccc1 (stereo not drawn),-11,.,107*,11,.
Cc1ccc(S(=O)(=O)Nc2ccc3c(c2)CC(=O)N([C@@H](C)CO)C[C@@H](C)[C@H](CN(C)Cc2ccc(Cl)c(Cl)c2)O3)cc1,.,4,74*,-8,-1

# Screening data from PubChem.
